{"source": "ChEMBL document CHEMBL1127048", "about": "“A potent new class of kappa-receptor agonist: 4-substituted 1-(arylacetyl)-2-[(dialkylamino)methyl]piperazines” (J Med Chem, 1993)", "key": {"Mus musculus [1]": {"test_system": "Mus musculus", "assay": "In vivo antinociceptive activity was determined using mouse acetylcholine induced abdominal constriction test following subcutaneous administration; range (0.20-1.09)", "assay_type": "functional", "settings": "Abdomen, sc; call rule not given here", "procedure,_shortened": "(§1)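 Mice given compound by subcutaneous injection, then challenged with acetylcholine to induce abdominal constrictions. Antinociceptive ED50 determined in mg/kg sc, with a bracketed range reported alongside.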"}, "Mus musculus [2]": {"test_system": "Mus musculus", "assay": "In vivo antinociceptive activity was determined using mouse acetylcholine induced abdominal constriction test following subcutaneous administration; range (0.03-0.08)", "assay_type": "functional", "settings": "Abdomen, sc", "procedure,_shortened": "as §1"}, "Mus musculus [3]": {"test_system": "Mus musculus", "assay": "In vivo antinociceptive activity was determined using mouse acetylcholine induced abdominal constriction test following subcutaneous administration; range (0.012-0.032)", "assay_type": "functional", "settings": "Abdomen, sc", "procedure,_shortened": "as §1"}, "Mus musculus [4]": {"test_system": "Mus musculus", "assay": "In vivo antinociceptive activity was determined using mouse acetylcholine induced abdominal constriction test following subcutaneous administration", "assay_type": "functional", "settings": "Abdomen, sc", "procedure,_shortened": "as §1"}, "Mus musculus [5]": {"test_system": "Mus musculus", "assay": "In vivo antinociceptive activity was determined using mouse acetylcholine induced abdominal constriction test following subcutaneous administration; range (0.007-0.018)", "assay_type": "functional", "settings": "Abdomen, sc", "procedure,_shortened": "as §1"}, "Mus musculus [6]": {"test_system": "Mus musculus", "assay": "In vivo antinociceptive activity was determined using mouse acetylcholine induced abdominal constriction test following subcutaneous administration; range (0.024-0.066)", "assay_type": "functional", "settings": "Abdomen, sc", "procedure,_shortened": "as §1"}, "Mus musculus [7]": {"test_system": "Mus musculus", "assay": "In vivo antinociceptive activity was determined using mouse acetylcholine induced abdominal constriction test following subcutaneous administration; range (0.002-0.007)", "assay_type": "functional", "settings": "Abdomen, sc", "procedure,_shortened": "as §1"}, "Mus musculus [8]": {"test_system": "Mus musculus", "assay": "In vivo antinociceptive activity was determined using mouse acetylcholine induced abdominal constriction test following subcutaneous administration; range (0.12-0.48)", "assay_type": "functional", "settings": "Abdomen, sc", "procedure,_shortened": "as §1"}, "Mus musculus [9]": {"test_system": "Mus musculus", "assay": "In vivo antinociceptive activity was determined using mouse acetylcholine induced abdominal constriction test following subcutaneous administration; range (0.01-0.02)", "assay_type": "functional", "settings": "Abdomen, sc", "procedure,_shortened": "as §1"}, "Mus musculus [10]": {"test_system": "Mus musculus", "assay": "In vivo antinociceptive activity was determined using mouse acetylcholine induced abdominal constriction test following subcutaneous administration; range (0.0003-0.002)", "assay_type": "functional", "settings": "Abdomen, sc", "procedure,_shortened": "as §1"}, "[11]": {"assay": "In vitro agonist activity at kappa opioid receptor in rabbit vas deferens."}, "Mus musculus [12]": {"test_system": "Mus musculus", "assay": "In vivo antinociceptive activity was determined using mouse acetylcholine induced abdominal constriction test following subcutaneous administration; range (0.000033-0.000241)", "assay_type": "functional", "settings": "Abdomen, sc", "procedure,_shortened": "as §1"}, "Mus musculus [13]": {"test_system": "Mus musculus", "assay": "In vivo antinociceptive activity was determined using mouse acetylcholine induced abdominal constriction test following subcutaneous administration; range (0.059-0.173)", "assay_type": "functional", "settings": "Abdomen, sc", "procedure,_shortened": "as §1"}, "Mus musculus [14]": {"test_system": "Mus musculus", "assay": "In vivo antinociceptive activity was determined using mouse acetylcholine induced abdominal constriction test following oral administration; range (0.005-0.035)", "assay_type": "functional", "settings": "Abdomen"}, "Mus musculus [15]": {"test_system": "Mus musculus", "assay": "In vivo antinociceptive activity was determined using mouse acetylcholine induced abdominal constriction test following subcutaneous administration; range (0.00012-0.00045)", "assay_type": "functional", "settings": "Abdomen, sc", "procedure,_shortened": "as §1"}, "Mus musculus [16]": {"test_system": "Mus musculus", "assay": "In vivo antinociceptive activity was determined using mouse acetylcholine induced abdominal constriction test following subcutaneous administration; range (0.00027-0.00086)", "assay_type": "functional", "settings": "Abdomen, sc", "procedure,_shortened": "as §1"}, "Rattus norvegicus [17]": {"test_system": "Rattus norvegicus", "assay": "In vivo antinociceptive activity was determined using rat paw pressure test following subcutaneous administration; range (0.00058-0.0014)", "assay_type": "functional", "settings": "sc"}, "Mu-type opioid receptor": {"molecular_target": "Mu-type opioid receptor (Rattus norvegicus, UniProt P33535)", "sequence (P33535 whole entry)": "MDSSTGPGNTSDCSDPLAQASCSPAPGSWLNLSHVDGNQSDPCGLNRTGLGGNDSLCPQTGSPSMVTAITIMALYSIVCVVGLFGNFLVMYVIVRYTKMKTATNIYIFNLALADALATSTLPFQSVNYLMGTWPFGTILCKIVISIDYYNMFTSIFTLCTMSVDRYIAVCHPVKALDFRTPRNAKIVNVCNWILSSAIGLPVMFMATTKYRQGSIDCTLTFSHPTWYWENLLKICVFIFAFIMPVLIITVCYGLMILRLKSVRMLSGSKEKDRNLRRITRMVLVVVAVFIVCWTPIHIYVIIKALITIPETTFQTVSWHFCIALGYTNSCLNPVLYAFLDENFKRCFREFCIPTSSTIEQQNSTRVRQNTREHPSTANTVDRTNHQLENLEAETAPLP", "assay": "In vitro inhibitory activity against mu specific tissue of rat vas deferens", "assay_type": "functional, tissue-based"}, "[18]": {"molecular_target": "Kappa-type opioid receptor (Homo sapiens) (UniProt P41145)", "sequence (P41145 whole entry)": "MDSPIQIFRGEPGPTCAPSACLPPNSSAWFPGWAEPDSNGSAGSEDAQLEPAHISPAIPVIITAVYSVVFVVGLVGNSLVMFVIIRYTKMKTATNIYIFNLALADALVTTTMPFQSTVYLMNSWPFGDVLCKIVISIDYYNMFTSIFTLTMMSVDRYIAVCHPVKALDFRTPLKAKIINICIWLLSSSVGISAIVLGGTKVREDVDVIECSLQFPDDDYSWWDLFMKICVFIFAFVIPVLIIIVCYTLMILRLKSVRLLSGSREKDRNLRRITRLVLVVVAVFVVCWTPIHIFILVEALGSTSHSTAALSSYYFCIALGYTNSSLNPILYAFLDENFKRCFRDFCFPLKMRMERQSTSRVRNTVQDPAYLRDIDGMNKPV", "settings": "Oryctolagus cuniculus; Vas deferens"}, "Mus musculus [19]": {"test_system": "Mus musculus", "assay": "In vivo antinociceptive activity was determined using mouse acetylcholine induced abdominal constriction test following subcutaneous administration; range (0.015-0.037)", "assay_type": "functional", "settings": "Abdomen, sc", "procedure,_shortened": "as §1"}, "Mus musculus [20]": {"test_system": "Mus musculus", "assay": "In vivo antinociceptive activity was determined using mouse acetylcholine induced abdominal constriction test following subcutaneous administration; range (0.04-0.15)", "assay_type": "functional", "settings": "Abdomen, sc", "procedure,_shortened": "as §1"}, "Rattus norvegicus [21]": {"species": "Rattus norvegicus", "assay": "Agonistic/Antagonistic activity in rat vas deferens (RVD) at 10e-5 M; not active", "assay_type": "functional"}}}
{"smiles": "CCCC(=O)N1CCN(C(=O)Cc2ccc(Cl)c(Cl)c2)C(CN2CCCC2)C1", "note": "(stereo not drawn)", "values": [{"measurement": "ED50", "setting": "Mus musculus [1]", "result": 0.41, "unit": "mg/kg"}]}
{"smiles": "CCC(=O)N1CCN(C(=O)Cc2ccc(Cl)c(Cl)c2)C(CN2CCCC2)C1", "note": "(stereo not drawn)", "values": [{"measurement": "ED50", "setting": "Mus musculus [2]", "result": 0.05, "unit": "mg/kg"}]}
{"smiles": "C=CC(=O)N1CCN(C(=O)Cc2ccc(Cl)c(Cl)c2)C(CN2CCCC2)C1", "note": "(stereo not drawn)", "values": [{"measurement": "ED50", "setting": "Mus musculus [3]", "result": 0.02, "unit": "mg/kg"}]}
{"smiles": "CCCOC(=O)N1CCN(C(=O)Cc2ccc(Cl)c(Cl)c2)C(CN2CCCC2)C1", "note": "(stereo not drawn)", "values": [{"measurement": "ED50", "setting": "Mus musculus [4]", "result": 0.68, "unit": "mg/kg"}]}
{"smiles": "CCOC(=O)N1CCN(C(=O)Cc2ccc(Cl)c(Cl)c2)C(CN2CCCC2)C1", "note": "(stereo not drawn)", "values": [{"measurement": "ED50", "setting": "Mus musculus [5]", "result": 0.01, "unit": "mg/kg"}]}
{"smiles": "COC(=O)N1CCN(C(=O)Cc2ccc(Cl)c(Cl)c2)C(CN2CCC(O)C2)C1", "note": "(stereo not drawn)", "values": [{"measurement": "ED50", "setting": "Mus musculus [6]", "result": 0.044, "unit": "mg/kg"}]}
{"smiles": "COC(=O)/C=C1/CCN(CC2CN(C(=O)OC)CCN2C(=O)Cc2ccc(Cl)c(Cl)c2)C1", "note": "(stereo not drawn)", "values": [{"measurement": "ED50", "setting": "Mus musculus [7]", "result": 4, "unit": "µg/kg"}]}
{"smiles": "O=CN1CCN(C(=O)Cc2ccc(Cl)c(Cl)c2)C(CN2CCCC2)C1", "note": "(stereo not drawn)", "values": [{"measurement": "ED50", "setting": "Mus musculus [8]", "result": 0.23, "unit": "mg/kg"}]}
{"smiles": "COC(=O)N1CCN(C(=O)Cc2ccc(Cl)c(Cl)c2)C(CN(C)C)C1", "note": "(stereo not drawn)", "values": [{"measurement": "ED50", "setting": "Mus musculus [9]", "result": 0.016, "unit": "mg/kg"}]}
{"smiles": "O=C(Cc1ccc(Cl)c(Cl)c1)N1CCC2(CC1CN1CCCC1)OCCO2", "note": "(stereo not drawn)", "values": [{"measurement": "ED50", "setting": "Mus musculus [10]", "result": 1, "unit": "µg/kg"}, {"measurement": "IC50", "setting": "[11]", "result": 0.1, "unit": "nM"}]}
{"smiles": "COC(=O)N1CCN(C(=O)Cc2ccc(Cl)c(Cl)c2)C(CN2CC=CCC2)C1", "note": "(stereo not drawn)", "values": [{"measurement": "ED50", "setting": "Mus musculus [12]", "result": 0.096, "unit": "µg/kg"}]}
{"smiles": "COC(=O)/C=C1\\CCN(CC2CN(C(=O)OC)CCN2C(=O)Cc2ccc(Cl)c(Cl)c2)C1", "note": "(stereo not drawn)", "values": [{"measurement": "ED50", "setting": "Mus musculus [13]", "result": 0.1, "unit": "mg/kg"}]}
{"smiles": "CN1CC[C@]23c4c5ccc(O)c4O[C@H]2[C@@H](O)C=C[C@H]3[C@H]1C5", "note": "[MORPHINE]", "values": [{"measurement": "ED50", "setting": "Mus musculus [4]", "result": 0.47, "unit": "mg/kg"}]}
{"smiles": "COC(=O)N1CCN(C(=O)Cc2ccc(Cl)c(Cl)c2)C(CN2CCCC2)C1", "note": "(stereo not drawn)", "values": [{"measurement": "ED50", "setting": "Mus musculus [14]", "result": 0.012, "unit": "mg/kg"}, {"measurement": "ED50", "setting": "Mus musculus [15]", "result": 0.25, "unit": "µg/kg"}, {"measurement": "ED50", "setting": "Mus musculus [16]", "result": 0.52, "unit": "µg/kg"}, {"measurement": "ED50", "setting": "Rattus norvegicus [17]", "result": 0.93, "unit": "µg/kg"}, {"measurement": "IC50", "setting": "Mu-type opioid receptor", "result": "> 10", "unit": "µM"}, {"measurement": "pKB", "setting": "[18]", "result": 7.7}]}
{"smiles": "COC(=O)N1CCN(C(=O)Cc2ccc(Cl)c(Cl)c2)C(CN2CCC(=O)C2)C1", "note": "(stereo not drawn)", "values": [{"measurement": "ED50", "setting": "Mus musculus [19]", "result": 0.023, "unit": "mg/kg"}]}
{"smiles": "CC(=O)N1CCN(C(=O)Cc2ccc(Cl)c(Cl)c2)C(CN2CCCC2)C1", "note": "(stereo not drawn)", "values": [{"measurement": "ED50", "setting": "Mus musculus [20]", "result": 0.08, "unit": "mg/kg"}, {"measurement": "IC50", "setting": "Rattus norvegicus [21]", "result": "Not Active"}]}
